Results on 27 molecules are retold here after ChEMBL document CHEMBL3045438, “Synthesis and fungicidal evaluation of novel chalcone-based strobilurin analogues” (2007).

Molecules are shown by their SMILES.

What all share (format): functional
Test [1] relates to Pseudoperonospora cubensis. In words: Antifungal activity against Pseudoperonospora cubensis assessed as fungicidal activity at 200 mg/L (beneficial crop - cucumber). An outline of the steps:
(§1)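 In vivo preventive test on cucumber as host plant.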

For test [2], the system named is Rhizoctonia solani. In words: Antifungal activity against Rhizoctonia solani assessed as fungicidal activity at 200 mg/L (beneficial crop - cucumber). An outline of the steps:
as §1

Test [3] relates to Botrytis cinerea. The test is described as follows: Antifungal activity against Botryotinia fuckeliana assessed as fungicidal activity at 200 mg/L (beneficial crop - cucumber). An outline of the steps:
as §1

Test [4] deals with Podosphaera fuliginea. In words: Antifungal activity against Podosphaera fuliginea assessed as fungicidal activity at 200 mg/L (beneficial crop - cucumber). An outline of the steps:
as §1

As for `CO/C=C(/C(=O)OC)c1ccccc1COc1ccc(C(=O)/C=C/c2ccc(Br)cc2)cc1`, the inhibition (usually the relative decrease from the control value, in per cent) at 200 µg/mL in test [1] worked out at 56%; in test [2], 0%; in test [3], 0%; in test [4] it was 0%.
With `CO/C=C(/C(=O)OC)c1ccccc1COc1cccc(C(=O)/C=C/c2ccccc2)c1`, the inhibition at 200 µg/mL turned out to be 96% in test [1], 0% in test [2], 0% in test [3] and 0% in test [4].
As to `CCOc1ccc(/C=C/C(=O)c2ccc(OCc3ccccc3/C(=C\OC)C(=O)OC)cc2)cc1`, the inhibition at 200 µg/mL in test [1] was 59%; in test [2] it was 0%; in test [3] it was 0%; in test [4] it was 0%.
Consider `CO/C=C(/C(=O)OC)c1ccccc1COc1ccc(C(=O)/C=C/c2ccc(OC)cc2)cc1`, for which the inhibition at 200 µg/mL came to 62% in test [1], 0% in test [2], 0% in test [3] and 0% in test [4].
As to `CO/C=C(/C(=O)OC)c1ccccc1COc1ccccc1C(=O)/C=C/c1ccc(OC)c(OC)c1`, the inhibition at 200 µg/mL in test [1], in test [2], in test [3] and in test [4] was 0% in each case.
For `CO/C=C(/C(=O)OC)c1ccccc1COc1ccc(Cl)cc1C(=O)/C=C/c1ccc(OC)cc1`, the inhibition at 200 µg/mL in test [1], in test [2], in test [3] and in test [4] was 0% in each case.
For `CO/C=C(/C(=O)OC)c1ccccc1COc1cccc(C(=O)/C=C/c2ccccc2F)c1`, the inhibition at 200 µg/mL in test [1] was 0%; in test [2], 38%; in test [3], 0%; in test [4] it was 0%.
With `CO/C=C(/C(=O)OC)c1ccccc1COc1cccc(C(=O)/C=C/c2ccc(Br)cc2)c1`, the inhibition at 200 µg/mL in test [1] came out at 94%; in test [2], 0%; in test [3], 0%; in test [4] it was 45%.
Turning to `CO/C=C(/C(=O)OC)c1ccccc1COc1cccc(C(=O)/C=C/c2ccc(Cl)c(Cl)c2)c1`, the inhibition at 200 µg/mL in test [1], in test [2], in test [3] and in test [4] was 0% in each case.
In the case of `CO/C=C(/C(=O)OC)c1ccccc1COc1ccc(C(=O)/C=C/c2ccc(Cl)cc2Cl)cc1`, the inhibition at 200 µg/mL in test [1] amounted to 67%; in test [2] it was 27%; in test [3], 0%; in test [4], 78%.
The corresponding values for `CCc1ccc(/C=C/C(=O)c2cccc(OCc3ccccc3/C(=C\OC)C(=O)OC)c2)cc1` are 100%, 0%, 0% and 78%.
The corresponding values for `CO/C=C(/C(=O)OC)c1ccccc1COc1ccc(C(=O)/C=C/c2ccc(C)c(C)c2)cc1` are 67%, 0%, 0% and 30%.
The matching figures for `CO/C=C(/C(=O)OC)c1ccccc1COc1cccc(C(=O)/C=C/c2ccc3c(c2)OCO3)c1`: 0%, 29%, 0% and 0%.
As to `CO/C=C(/C(=O)OC)c1ccccc1COc1cccc(C(=O)/C=C/c2ccc(N(C)C)cc2)c1`, the inhibition at 200 µg/mL stood at 0% in test [1], 32% in test [2], 0% in test [3] and 0% in test [4].
As for `CO/C=C(/C(=O)OC)c1ccccc1COc1ccccc1C(=O)/C=C/c1ccc(C)c(C)c1`, the inhibition at 200 µg/mL in test [1], in test [2], in test [3] and in test [4] was 0% in each case.
As to `CO/C=C(/C(=O)OC)c1ccccc1COc1ccccc1C(=O)/C=C/c1cccc(Cl)c1`, the inhibition at 200 µg/mL in test [1] came to 39%; in test [2], 0%; in test [3], 0%; in test [4], 0%.
For the molecule `CO/C=C(/C(=O)OC)c1ccccc1COc1ccc(Cl)cc1C(=O)/C=C/c1ccc(Cl)cc1`, the inhibition at 200 µg/mL amounted to 0% in test [1], 0% in test [2], 21% in test [3] and 86% in test [4].
As for `CO/C=C(/C(=O)OC)c1ccccc1COc1ccc(C(=O)/C=C/c2ccccc2Br)cc1`, the inhibition at 200 µg/mL in test [1] was 83%; in test [2], 21%; in test [3], 0%; in test [4], 67%.
The corresponding values for `CO/C=C(/C(=O)OC)c1ccccc1COc1cccc(C(=O)/C=C/c2cccc(Cl)c2)c1` are 33%, 0%, 0% and 30%.
The corresponding values for `CO/C=C(/C(=O)OC)c1ccccc1COc1ccc(C(=O)/C=C/c2ccco2)cc1` are 0%, 0%, 0% and 0%.
The corresponding values for `CO/C=C(/C(=O)OC)c1ccccc1COc1ccc(C(=O)/C=C/c2ccc3c(c2)OCO3)cc1` are 0%, 0%, 0% and 0%.
On to `CO/C=C(/C(=O)OC)c1ccccc1COc1cccc(C(=O)/C=C/c2ccc(Cl)cc2)c1`, for which the inhibition at 200 µg/mL in test [1] came out at 100%; in test [2], 0%; in test [3], 0%; in test [4], 96%.
As for `CO/C=C(/C(=O)OC)c1ccccc1COc1ccc(C(=O)/C=C/c2cccc(Br)c2)cc1`, the inhibition at 200 µg/mL in test [1] was found to be 56%; in test [2], 0%; in test [3] it was 0%; in test [4], 0%.
Turning to `CO/C=C(/C(=O)OC)c1ccccc1COc1ccc(C(=O)/C=C/c2ccc(Cl)c(Cl)c2)cc1`, the inhibition at 200 µg/mL was determined as 33% in test [1], 37% in test [2], 0% in test [3] and 67% in test [4].
Consider `CO/C=C(/C(=O)OC)c1ccccc1COc1ccc(C(=O)/C=C/c2c(F)cccc2Cl)cc1`, for which the inhibition at 200 µg/mL in test [1] is 67%; in test [2], 0%; in test [3], 0%; in test [4], 0%.
As for `CO/C=C(/C(=O)OC)c1ccccc1COc1ccc(Cl)cc1C(=O)/C=C/c1ccccc1Cl`, the inhibition at 200 µg/mL in test [1], in test [2], in test [3] and in test [4] was 0% throughout.
Consider `CCOc1ccc(/C=C/C(=O)c2cccc(OCc3ccccc3/C(=C\OC)C(=O)OC)c2)cc1`, for which the inhibition at 200 µg/mL in test [1] came to 33%; in test [2] it was 0%; in test [3], 0%; in test [4], 0%.
